Fewer inactive variants are shown than the library holds.
B1: tRNA (parent)
chain: GUUCCGUUGGCGUAAUGGUAACGCGUCUCCCUCCUAAGGAGAAGACUGCGGGUUCGAGUCCCGUACGGAACG

Variants of: B1
Assay: yeast fitness relative to wild type (ratio to wild type); higher = fitter; tRNA-Arg(CCU), competitive growth, 37 C, YPD
How it was run: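 A pool of Saccharomyces cerevisiae strains, each with a tRNA-Arg(CCU) gene variant at the native genomic locus, was competed in YPD at 37°C for 24 hours across six parallel replicates. The variants had been chemically synthesised at a 3% per-site mutation rate over 69 sites, and gene amplicons before and after competition were read by 100-nucleotide paired-end sequencing. Darwinian fitness relative to wild type rested on changes in genotype frequencies. Genotypes required ≥ 100 starting reads, and estimates < 0.5 were set to 0.5.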

| Variant | yeast fitness |
| --- | --- |
| GUUCCGUUGGCGUAAUGGUAACGCGUCUCGCUCCUAAGGAGAAGACUGCGGGUUGGAGACCCGGACGGAACG | ≤ 0.5 |
| GUUCCGUUGGCGUAAUGGUAACGCGUCUCGCUCCUAAGGAGAAGACUGAGGGUGCGAGUCCCGUACGGAACG | ≤ 0.5 |
| GUUCCGUUGGCGUAAUGGUAACGCGUCUCGCUCCUAAGGAGAAGAAGGAGGAUUCGACUCUCGGGCGGAACG | ≤ 0.5 |
| GUUCCGUUGGCGUAAUGGUAACGCGUCUCGCUCUUAAGGAGAAGACAGAGGGUUCGAGUCCCGUACGGAACG | 0.691 |
| GUUCCGUUGGCGUAAUGGUAACGCGUCUCGUUCCUAAGGAGAAGACUGCGGGUUCAAGUCCUGUACGGGACG | ≤ 0.5 |
| GUUCCGUUGGCGUAAUGGUAACGCGUCUCGCUCCUAAGGAGAAGACUGCGGGUUCGAGUCUCGUACGAAACG | 0.541 |
| GUUCCGUUGGCGUAAUGGUAACGCGUCUCGCUCCUAAGGAGAAGACUGCGGGUUCGUGUGCCGUACGGAACG | ≤ 0.5 |
| GUUCCGUUGGCGUAAUGGUAACGCGUCUCGCUCCUAAGGAGAAGACUGCGGGUUCGAGUCCCGUGCGGAACG | 0.639 |
| GUUCCGUUGGCGUAAUGGUAACGCGUCUCGCUCCUAAGGAGAAGACUGCGGGUUCGACUCCCGUACGGAACG | 0.637 |
| GUUCCGUUGGCGUAAUGGUAACGCGUCUCGCUGCUAAGGAGAAGACUGCGGGUUCGAGUGCCGUACGGAACG | ≤ 0.5 |
| GUUCCGUUGGCGUAAUGGUAACGCGUCUCGCUCCUAAGGAGAAGACUGCGGGUUCCAGUCCUGUACGGAACG | ≤ 0.5 |
| GUUCCGUUGGCGUAAUGGUAACGCGUCUCGCUCCUAAGGAGAAGAGUGCGGGUUCGAGUCCCGUACGGAACG | 0.693 |
| GUUCCGUUGGCGUAAUGGUAACGCGUCUCGCUCCUAAAGAGAAGACUGCGGGUUCGAGUCCCGUACGGAACG | 0.572 |
| GUUCCGUUGGCGUAAUGGUAACGCGUCUCGUUCCUAAGGAGAAGACUGCGGGUUCGAGUCCCGUACGGAACG | 0.678 |
| GUUCCGUUGGCGUAAUGGUAACGCGUCUCGCUGCUAAGGAGAAGACUGCGGGUUCGAGUCCCGUACGGAUCG | 0.532 |
| GUUCCGUUGGCGUAAUGGUAACGCGUCUCGCUUCUAAGGAGAAGACUGCGGGUUCGACUCCCGAACGGAACG | 0.56 |
| GUUCCGUUGGCGUAAUGGUAACGCGUCUCGCUACUAAGGAGAAGACUGCAGAUUCGAGUUGCGUACGGAACG | ≤ 0.5 |
| GUUCCGUUGGCGUAAUGGUAACGCGUCUCGCUCCUAAGCAGAAGACUGCGGGUUCGAGUCCCGUACGGAACG | 0.579 |
| GUUCCGUUGGCGUAAUGGUAACGCGUCUCGCUCCUAAGGAGAAGACUGCGGGUUCGAGUACCGUACGGAACG | 0.739 |

| Variant | yeast fitness |
| --- | --- |
| GUUCCGUUGGCGUAAUGGUAACGCGUCUCGCUCCUAAGGAGAAGACUGCGGGUUCGAGUGCCGUACGGAACG | 0.521 |
| GUUCCGUUGGCGUAAUGGUAACGCGUCUCGCUCCUAAGGAGAAGACUGCGGGUUCGAGUUCCGUACGGAACG | 0.552 |
| GUUCCGUUGGCGUAAUGGUAACGCGUCUCGCUCCUAAGCAGAAGACUGCGGGUUAGAGUCCCGUACGGAACG | ≤ 0.5 |
| GUUCCGUUGGCGUAAUGGUAACGCGUCUCGCUCCUAAGGAGAAGAAUGCGGGUUCGAGUCCCGUACGGAGCG | 0.591 |
| GUUCCGUUGGCGUAAUGGUAACGCGUCUCGCUACUAAGGAGAAGACUGAGGGUUCGAGUCCCGUACGGAACG | 0.618 |
| GUUCCGUUGGCGUAAUGGUAACGCGUCUCGCUCCUAAGGAGAAGACUGAGGGCUCGAGUCCCGUACGGAACG | 0.563 |
| GUUCCGUUGGCGUAAUGGUAACGCGUCUCGCUCCUAAGGAGAAGACUGCGGGUUCGAGUCCCGUACAGAACG | 0.619 |
| GUUCCGUUGGCGUAAUGGUAACGCGUCUCGCUCCUAAGGAGAAGACUGCGGGUUCGAGUCCCGUACUGAACG | 0.589 |
| GUUCCGUUGGCGUAAUGGUAACGCGUCUCGCUCCUAAGGAGAAGACUGCGGGUUCGUGUGCCGUUCGGAACG | 0.531 |
| GUUCCGUUGGCGUAAUGGUAACGCGUCUCGCUCCUAAGGAGAAGACUGGGGGUUCGAGUCCCGUACGGAACG | 0.635 |
| GUUCCGUUGGCGUAAUGGUAACGCGUCUCGCUCCUAAGGAGAAAACUACGGGUUCGAAUCCCGUACGGAACG | ≤ 0.5 |
| GUUCCGUUGGCGUAAUGGUAACGCGUCUCGCUUCUAAGGAGAAGACUGUGGGUUCAAGUCCCGUACGGAACG | ≤ 0.5 |
| GUUCCGUUGGCGUAAUGGUAACGCGUCUCGGUCCUAACGAGAAGAGUGCGGGUUCGAGUCCCGUACGGAACG | 0.768 |
| GUUCCGUUGGCGUAAUGGUAACGCGUCUCGCUCCUAAGGAGAAGACUGCGGGUUCGAGUCCAGUACGGAACG | 0.61 |
| GUUCCGUUGGCGUAAUGGUAACGCGUCUCGCUCCUAAGGAGAAGACUGCGGGUUCGAGUCCGGUACGGAACG | 0.551 |
| GUUCCGUUGGCGUAAUGGUAACGCGUCUCGCUGCUAAGGAGAAGACUGCGGGUUCGAGUGCCGUACGGACCG | ≤ 0.5 |
| GUUCCGUUGGCGUAAUGGUAACGCGUCUCGCUCCUAAGGAGAAGACUGAGGGCUCGAGUCCCAUAGGGAACG | ≤ 0.5 |
| GUUCCGUUGGCGUAAUGGUAACGCGUCUCGCUCCUAAGGAGAAGAGUGCGGCUUCGAGUCCCGUACGCAACG | ≤ 0.5 |

Reference: the RNAGym collection of RNA variant scans (doi:10.1126/science.aae0568)
